Data from ChEMBL document CHEMBL4689842, “EUbOPEN Chemogenomics Library wave 1” (2021).

Test system: Fibroblast
Experiment: Multiplex assay against human fibroblast
Type: toxicity, cell-based
In short: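 Per cents of healthy-nucleus cells form the tubulin, mitochondrial-mass and membrane-permeability phenotype values. Live cells were stained at seeding with Hoechst33342, BioTracker Green Microtubule Cytoskeleton Dye, MitoTracker Red and Annexin V Alexa Fluor 680. After compound addition they were imaged on a CQ1 microscope at 37°C and 5% CO2, and CellPathfinder machine-learning gating split them into Hoechst high-intensity objects or normal cells, normal cells into healthy, pyknosed or fragmented nuclei, and pyknosed cells into mitotic or apoptotic.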

[1] = 12 h, 1 µM, compound concentration 1 uM, replicate 1
[2] = 12 h, 1 µM, compound concentration 1 uM, replicate 2
[3] = 12 h, 10 µM, compound concentration 10 uM, replicate 1
[4] = 12 h, 10 µM, compound concentration 10 uM, replicate 2
[5] = 24 h, 1 µM, compound concentration 1 uM, replicate 1
[6] = 24 h, 1 µM, compound concentration 1 uM, replicate 2
[7] = 24 h, 10 µM, compound concentration 10 uM, replicate 1
[8] = 24 h, 10 µM, compound concentration 10 uM, replicate 2
[9] = 48 h, 1 µM, compound concentration 1 uM, replicate 1
[10] = 48 h, 1 µM, compound concentration 1 uM, replicate 2
[11] = 48 h, 10 µM, compound concentration 10 uM, replicate 1
[12] = 48 h, 10 µM, compound concentration 10 uM, replicate 2

SMILES: Cc1csc2c(N[C@@H](C)CN3CCN(S(=O)(=O)c4ccc(Cl)c(Cl)c4)CC3)ncnc12
- Population Apoptotic (%) [1]: 56%
- Population Fragmented Nuclei (%) [1]: 22%
- Population Healthy Nuclei (%) [1]: 46%
- Population Hoechst High Intensity Objects (%) [1]: 5%
- Population Membrane Permeable-Phenotype (%) [1]: 33%
- Population Mitochondria Different-Phenotype (%) [1]: 21%
- Population Mitotic Cells (%) [1]: 43%
- Population Normal (%) [1]: 94%
- Population Pyknosed Nuclei (%) [1]: 31%
- Population Tubulin-Different-Phenotype (%) [1]: 87%
- Total Cell Count [1]: 149
- Population Apoptotic (%) [2]: 16%
- Population Fragmented Nuclei (%) [2]: 5%
- Population Healthy Nuclei (%) [2]: 84%
- Population Membrane Permeable-Phenotype (%) [2]: 6%
- Population Mitochondria Different-Phenotype (%) [2]: 33%
- Population Mitotic Cells (%) [2]: 83%
- Population Normal (%) [2]: 95%
- Population Pyknosed Nuclei (%) [2]: 10%
- Population Tubulin-Different-Phenotype (%) [2]: 47%
- Total Cell Count [2]: 48
- Population Apoptotic (%) [3]: 52%
- Population Fragmented Nuclei (%) [3]: 32%
- Population Healthy Nuclei (%) [3]: 29%
- Population Hoechst High Intensity Objects (%) [3]: 21%
- Population Membrane Permeable-Phenotype (%) [3]: 23%
- Population Mitochondria Different-Phenotype (%) [3]: 42%
- Population Mitotic Cells (%) [3]: 47%
- Population Normal (%) [3]: 78%
- Population Pyknosed Nuclei (%) [3]: 38%
- Population Tubulin-Different-Phenotype (%) [3]: 92%
- Total Cell Count [3]: 113
- Population Apoptotic (%) [4]: 75%
- Population Fragmented Nuclei (%) [4]: 12%
- Population Healthy Nuclei (%) [4]: 67%
- Population Hoechst High Intensity Objects (%) [4]: 4%
- Population Membrane Permeable-Phenotype (%) [4]: 56%
- Population Mitochondria Different-Phenotype (%) [4]: 98%
- Population Mitotic Cells (%) [4]: 25%
- Population Normal (%) [4]: 95%
- Population Pyknosed Nuclei (%) [4]: 19%
- Population Tubulin-Different-Phenotype (%) [4]: 98%
- Total Cell Count [4]: 60
- Population Apoptotic (%) [5]: 59%
- Population Fragmented Nuclei (%) [5]: 26%
- Population Healthy Nuclei (%) [5]: 44%
- Population Hoechst High Intensity Objects (%) [5]: 8%
- Population Membrane Permeable-Phenotype (%) [5]: 19%
- Population Mitochondria Different-Phenotype (%) [5]: 33%
- Population Mitotic Cells (%) [5]: 40%
- Population Normal (%) [5]: 91%
- Population Pyknosed Nuclei (%) [5]: 29%
- Population Tubulin-Different-Phenotype (%) [5]: 90%
- Total Cell Count [5]: 156
- Population Apoptotic (%) [6]: 60%
- Population Fragmented Nuclei (%) [6]: 11%
- Population Healthy Nuclei (%) [6]: 73%
- Population Hoechst High Intensity Objects (%) [6]: 4%
- Population Membrane Permeable-Phenotype (%) [6]: 11%
- Population Mitochondria Different-Phenotype (%) [6]: 25%
- Population Normal (%) [6]: 95%
- Population Pyknosed Nuclei (%) [6]: 14%
- Population Tubulin-Different-Phenotype (%) [6]: 23%
- Total Cell Count [6]: 64
- Population Apoptotic (%) [7]: 67%
- Population Fragmented Nuclei (%) [7]: 36%
- Population Healthy Nuclei (%) [7]: 24%
- Population Hoechst High Intensity Objects (%) [7]: 23%
- Population Membrane Permeable-Phenotype (%) [7]: 19%
- Population Mitochondria Different-Phenotype (%) [7]: 71%
- Population Mitotic Cells (%) [7]: 32%
- Population Normal (%) [7]: 76%
- Population Pyknosed Nuclei (%) [7]: 39%
- Population Tubulin-Different-Phenotype (%) [7]: 80%
- Total Cell Count [7]: 113
- Population Apoptotic (%) [8]: 80%
- Population Fragmented Nuclei (%) [8]: 15%
- Population Healthy Nuclei (%) [8]: 57%
- Population Hoechst High Intensity Objects (%) [8]: 4%
- Population Membrane Permeable-Phenotype (%) [8]: 80%
- Population Mitochondria Different-Phenotype (%) [8]: 97%
- Population Mitotic Cells (%) [8]: 19%
- Population Normal (%) [8]: 95%
- Population Pyknosed Nuclei (%) [8]: 26%
- Population Tubulin-Different-Phenotype (%) [8]: 97%
- Total Cell Count [8]: 72
- Population Apoptotic (%) [9]: 67%
- Population Fragmented Nuclei (%) [9]: 22%
- Population Healthy Nuclei (%) [9]: 53%
- Population Hoechst High Intensity Objects (%) [9]: 9%
- Population Membrane Permeable-Phenotype (%) [9]: 33%
- Population Mitochondria Different-Phenotype (%) [9]: 17%
- Population Mitotic Cells (%) [9]: 32%
- Population Normal (%) [9]: 90%
- Population Pyknosed Nuclei (%) [9]: 24%
- Population Tubulin-Different-Phenotype (%) [9]: 96%
- Total Cell Count [9]: 155
- Population Apoptotic (%) [10]: 100%
- Population Fragmented Nuclei (%) [10]: 31%
- Population Healthy Nuclei (%) [10]: 67%
- Population Hoechst High Intensity Objects (%) [10]: 8%
- Population Membrane Permeable-Phenotype (%) [10]: 9%
- Population Mitochondria Different-Phenotype (%) [10]: 7%
- Population Mitotic Cells (%) [10]: 0%
- Population Normal (%) [10]: 91%
- Population Pyknosed Nuclei (%) [10]: 0%
- Population Tubulin-Different-Phenotype (%) [10]: 93%
- Total Cell Count [10]: 123
- Population Apoptotic (%) [11]: 100%
- Population Fragmented Nuclei (%) [11]: 33%
- Population Healthy Nuclei (%) [11]: 37%
- Population Hoechst High Intensity Objects (%) [11]: 40%
- Population Membrane Permeable-Phenotype (%) [11]: 21%
- Population Mitochondria Different-Phenotype (%) [11]: 56%
- Population Mitotic Cells (%) [11]: 0%
- Population Normal (%) [11]: 59%
- Population Pyknosed Nuclei (%) [11]: 29%
- Population Tubulin-Different-Phenotype (%) [11]: 82%
- Total Cell Count [11]: 104
- Population Apoptotic (%) [12]: 57%
- Population Fragmented Nuclei (%) [12]: 44%
- Population Healthy Nuclei (%) [12]: 47%
- Population Hoechst High Intensity Objects (%) [12]: 25%
- Population Membrane Permeable-Phenotype (%) [12]: 2%
- Population Mitochondria Different-Phenotype (%) [12]: 79%
- Population Mitotic Cells (%) [12]: 42%
- Population Normal (%) [12]: 75%
- Population Pyknosed Nuclei (%) [12]: 7%
- Population Tubulin-Different-Phenotype (%) [12]: 95%
- Total Cell Count [12]: 120
